Measured values: ChEMBL document CHEMBL4014327 (J Med Chem, 2017)
Values after ≈ are worked out from the molar mass of the structure shown.

Experiments:
[1] = target: Vascular endothelial growth factor receptor 2 (Homo sapiens, UniProt P35968); experiment: Inhibition of human recombinant VEGFR2 at 10 uM using CAGAGAIETDKEYYTVKD as substrate after 60 mins by Lance method
CYP1A2 = CYP1A2 (Homo sapiens, UniProt P05177); experiment: Inhibition of CYP1A2 in human liver microsomes at 3 uM; assay type: ADME
Rattus norvegicus [2] = experiment: Inhibition of LPS induced TNFalpha secretion in Sprague-Dawley rat assessed as decrease in TNFalpha level in serum at 3 mg/kg, po pretreated for 1 hr followed by LPS challenge measured after 1.5 hrs relative to control; assay type: functional
Outline: (§1)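 Male Sprague-Dawley rats, 6-8 weeks old, n = 6-9 per group. Test article was given orally at 0.3, 1, 3 or 30 mg/kg as a solution or suspension in 0.5% methylcellulose and 2% Tween 80 in water; controls received vehicle alone. Ultrapure LPS (0.01 mg/kg) was given iv 1 h later. Blood was drawn 1.5 h after challenge, and serum TNF was measured by MSD.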

Rattus norvegicus [3] = experiment: Inhibition of LPS induced TNFalpha secretion in po dosed Sprague-Dawley rat assessed as decrease in TNFalpha level in serum pretreated for 1 hr followed by LPS challenge measured after 1.5 hrs relative to control; assay type: functional, organism-based; outline: as §1
Plasma [4] = experiment: Free plasma concentration in Sprague-Dawley rat LPS model at 1 mg/kg, po after 2.5 hrs; assay type: ADME, organism-based; details: in vivo
Outline: (§2)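 Male Sprague−Dawley rats, 6−8 weeks old, n = 6−9 per group. Dosed orally at 0.3, 1, 3 or 30 mg/kg in 0.5% methylcellulose/2% Tween 80 in water. Ultrapure LPS 0.01 mg/kg iv given 1 h after dosing. Plasma exposure taken 2.5 h after oral dosing and reported as free concentration using fraction unbound in rat plasma.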

Cytochrome P450 1A2 = Cytochrome P450 1A2 (Homo sapiens, UniProt P05177); experiment: Time dependent inhibition of CYP1A2 in human liver microsomes at 100 uM; assay type: ADME
Outline: (§3)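 Time-dependent inhibition assessed in pooled human liver microsomes with probe substrates, test compound at 100 μM.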

[5] = Lipophilicity, log D of compound; assay type: physicochemical; details: octanol/water
Cytochrome P450 2C8 = Cytochrome P450 2C8 (Homo sapiens, UniProt P10632); experiment: Time dependent inhibition of CYP2C8 in human liver microsomes at 100 uM; assay type: ADME; outline: as §3
Cytochrome P450 2B6 = Cytochrome P450 2B6 (Homo sapiens, UniProt P20813); experiment: Time dependent inhibition of CYP2B6 in human liver microsomes at 100 uM; assay type: ADME; outline: as §3
Canis familiaris = experiment: Plasma clearance in Beagle dog at 1 mg/kg, iv administered as single dose; assay type: ADME, organism-based, Canis lupus familiaris; details: in vivo
[6] = Oral bioavailability in cynomolgus monkey at 5 mg/kg administered as single dose; assay type: ADME, organism-based, Macaca fascicularis; details: in vivo
[7] = Solubility of compound in phosphate buffer at pH 6.7; assay type: physicochemical
Outline: (§4)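 Solubility of crystalline material measured in phosphate-buffered saline pH 6.7, unbuffered water pH 8.1 and simulated fasted-state intestinal fluid pH 6.5, reported in μg/mL.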

[8] = Volume of distribution at steady state in Wistar Han rat at 1 mg/kg, iv administered as single dose; assay type: ADME, organism-based; details: in vivo, read-out: Vdss
Outline: (§5)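 Single-dose pharmacokinetic study in male animals, with iv and separate oral administration. Steady-state volume of distribution was derived from plasma concentrations after the iv dose.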

Plasma [9] = experiment: Free plasma concentration in Sprague-Dawley rat LPS model at 0.3 mg/kg, po after 2.5 hrs; assay type: ADME, organism-based; details: in vivo; outline: as §2
[10] = Apparent intrinsic clearance in human liver microsomes; assay type: ADME, microsome; details: read-out: CLH(app)
CYP2C9 = CYP2C9 (Homo sapiens, UniProt P11712); experiment: Inhibition of CYP2C9 in human liver microsomes at 3 uM; assay type: ADME
[11] = Half life in Wistar Han rat at 1 mg/kg, iv administered as single dose; assay type: ADME, organism-based; details: in vivo
[12] = target: Casein kinase I delta/epsilon (Homo sapiens) (UniProt P48730+P49674); experiment: Inhibition of CK1-delta/epsilon in human THP1 cell lysate at 200 nM
[13] = target: Dual specificity protein kinase CLK4 (Homo sapiens) (UniProt Q9HAZ1); experiment: Inhibition of recombinant human full length GST-tagged CLK4 expressed in baculovirus at 200 nM
[14] = Volume of distribution at steady state in Beagle dog at 1 mg/kg, iv administered as single dose; assay type: ADME, organism-based, Canis lupus familiaris; details: in vivo, read-out: Vdss; outline: as §5
Rattus norvegicus [15] = experiment: Inhibition of LPS induced TNFalpha secretion in Sprague-Dawley rat assessed as decrease in TNFalpha level in serum at 30 mg/kg, po pretreated for 1 hr followed by LPS challenge measured after 1.5 hrs relative to control; assay type: functional; outline: as §1
[16] = Half life in Beagle dog at 5 mg/kg, po administered as single dose; assay type: ADME, organism-based, Canis lupus familiaris; details: in vivo
Plasma [17] = experiment: Free plasma concentration in Sprague-Dawley rat LPS model at 30 mg/kg, po after 2.5 hrs; assay type: ADME, organism-based; details: in vivo; outline: as §2
[18] = Oral bioavailability in Wistar Han rat at 5 mg/kg administered as single dose; assay type: ADME, organism-based; details: in vivo
[19] = target: Casein kinase I isoform gamma-1 (Homo sapiens) (UniProt Q9HCP0); experiment: Inhibition of recombinant human full length GST-tagged CK1gamma1 expressed in baculovirus at 200 nM
Rattus norvegicus [20] = experiment: Inhibition of LPS induced TNFalpha secretion in Sprague-Dawley rat assessed as decrease in TNFalpha level in serum at 1 mg/kg, po pretreated for 1 hr followed by LPS challenge measured after 1.5 hrs relative to control; assay type: functional; outline: as §1
[21] = target: Leucine-rich repeat serine/threonine-protein kinase 2 (Homo sapiens) (UniProt Q5S007); experiment: Inhibition of recombinant human GST-tagged LRRK2 expressed in baculovirus at 200 nM
[22] = Solubility of compound in simulated fasted state intestinal fluid at pH 6.5; assay type: physicochemical; outline: as §4
[23] = target: Interleukin-1 receptor-associated kinase 3 (Homo sapiens) (UniProt Q9Y616); experiment: Inhibition of IRAK3 in human THP1 cell lysate at 200 nM
[24] = Half life in cynomolgus monkey at 5 mg/kg, po administered as single dose; assay type: ADME, organism-based, Macaca fascicularis; details: in vivo
[25] = Apparent permeability in RRCK cells from apical to basolateral side; assay type: ADME, cell-based, Canis lupus familiaris, MDCKII-LE; details: dog, MDCK
Outline: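 RRCK cell monolayer permeability assay; apparent permeability reported in cm/s.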

Cytochrome P450 2D6 = Cytochrome P450 2D6 (Homo sapiens, UniProt P10635); experiment: Time dependent inhibition of CYP2D6 in human liver microsomes at 100 uM; assay type: ADME
Outline: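 Pooled human liver microsomes with CYP probe substrates. Time-dependent inhibition was assessed across CYP1A2, 2B6, 2C8, 2C9, 2C19 and 2D6, with test compound at 100 μM.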

[26] = Fraction unbound in rat plasma; assay type: ADME, cell-free
Outline: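 Fraction unbound in plasma measured by equilibrium dialysis.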

[27] = target: Phosphatidylinositol 5-phosphate 4-kinase type-2 gamma (Homo sapiens) (UniProt Q8TBX8); experiment: Inhibition of PIPK2C in human THP1 cell lysate at 200 nM
Cynomolgus monkey = experiment: Plasma clearance in cynomolgus monkey at 1 mg/kg, iv administered as single dose; assay type: ADME, organism-based, Macaca fascicularis; details: in vivo
Cytochrome P450 2C19 = Cytochrome P450 2C19 (Homo sapiens, UniProt P33261); experiment: Time dependent inhibition of CYP2C19 in human liver microsomes at 100 uM; assay type: ADME; outline: as §3
Cytochrome P450 2C19, sequence (P33261 whole entry): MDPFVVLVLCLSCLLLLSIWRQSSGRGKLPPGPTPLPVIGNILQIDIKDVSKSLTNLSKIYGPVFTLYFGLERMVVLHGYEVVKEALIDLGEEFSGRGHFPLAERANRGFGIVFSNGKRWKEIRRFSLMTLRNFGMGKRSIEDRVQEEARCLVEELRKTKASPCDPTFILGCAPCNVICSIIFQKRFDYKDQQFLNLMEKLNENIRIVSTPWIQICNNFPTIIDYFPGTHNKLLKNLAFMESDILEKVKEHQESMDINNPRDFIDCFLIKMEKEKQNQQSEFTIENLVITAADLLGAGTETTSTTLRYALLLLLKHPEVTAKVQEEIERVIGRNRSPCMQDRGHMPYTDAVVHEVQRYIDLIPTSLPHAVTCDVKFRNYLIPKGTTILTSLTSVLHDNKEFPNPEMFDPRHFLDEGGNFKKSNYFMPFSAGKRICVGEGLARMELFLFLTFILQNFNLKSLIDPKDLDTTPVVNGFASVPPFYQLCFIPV

CYP1A2, sequence (P05177 whole entry): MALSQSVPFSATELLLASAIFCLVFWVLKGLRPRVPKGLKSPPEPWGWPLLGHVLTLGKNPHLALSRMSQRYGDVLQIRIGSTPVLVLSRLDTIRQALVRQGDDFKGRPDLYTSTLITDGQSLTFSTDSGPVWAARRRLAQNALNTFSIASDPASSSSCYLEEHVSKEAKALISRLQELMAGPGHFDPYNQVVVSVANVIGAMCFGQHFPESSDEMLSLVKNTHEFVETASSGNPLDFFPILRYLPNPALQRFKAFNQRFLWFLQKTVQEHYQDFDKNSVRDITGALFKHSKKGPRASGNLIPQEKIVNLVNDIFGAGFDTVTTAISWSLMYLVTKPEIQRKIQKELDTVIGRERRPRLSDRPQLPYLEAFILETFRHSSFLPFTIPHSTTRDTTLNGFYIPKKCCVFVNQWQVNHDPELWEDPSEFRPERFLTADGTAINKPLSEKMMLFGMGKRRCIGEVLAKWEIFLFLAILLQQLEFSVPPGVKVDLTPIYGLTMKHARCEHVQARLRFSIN
Cytochrome P450 1A2, sequence (P05177 whole entry): as above
CYP2C9, sequence (P11712 whole entry): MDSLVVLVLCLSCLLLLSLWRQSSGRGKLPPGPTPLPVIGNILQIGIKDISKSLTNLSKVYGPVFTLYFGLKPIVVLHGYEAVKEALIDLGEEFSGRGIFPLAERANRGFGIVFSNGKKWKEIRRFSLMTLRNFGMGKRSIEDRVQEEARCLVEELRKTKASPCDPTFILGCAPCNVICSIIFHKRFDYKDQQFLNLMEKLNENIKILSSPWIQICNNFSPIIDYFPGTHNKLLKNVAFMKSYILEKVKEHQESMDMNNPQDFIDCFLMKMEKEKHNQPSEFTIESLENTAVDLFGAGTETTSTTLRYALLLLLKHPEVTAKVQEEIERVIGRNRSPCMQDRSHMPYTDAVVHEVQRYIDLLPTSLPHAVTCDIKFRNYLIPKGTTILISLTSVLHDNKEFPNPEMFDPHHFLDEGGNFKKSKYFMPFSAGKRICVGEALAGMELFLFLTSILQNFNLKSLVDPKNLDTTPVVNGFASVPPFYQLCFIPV
Phosphatidylinositol 5-phosphate 4-kinase type-2 gamma (Homo sapiens), sequence (Q8TBX8 whole entry): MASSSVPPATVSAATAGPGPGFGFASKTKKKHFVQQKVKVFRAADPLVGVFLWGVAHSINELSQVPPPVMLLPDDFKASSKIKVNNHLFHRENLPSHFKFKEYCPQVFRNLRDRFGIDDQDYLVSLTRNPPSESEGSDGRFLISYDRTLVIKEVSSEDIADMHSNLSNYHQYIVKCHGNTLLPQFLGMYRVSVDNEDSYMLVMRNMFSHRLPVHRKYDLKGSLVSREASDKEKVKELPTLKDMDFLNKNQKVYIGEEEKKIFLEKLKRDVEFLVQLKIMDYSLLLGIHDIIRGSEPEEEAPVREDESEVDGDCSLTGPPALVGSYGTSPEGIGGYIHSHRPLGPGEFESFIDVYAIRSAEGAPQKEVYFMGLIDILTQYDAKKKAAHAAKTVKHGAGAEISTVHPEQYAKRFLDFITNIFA
Leucine-rich repeat serine/threonine-protein kinase 2 (Homo sapiens), sequence (Q5S007 whole entry): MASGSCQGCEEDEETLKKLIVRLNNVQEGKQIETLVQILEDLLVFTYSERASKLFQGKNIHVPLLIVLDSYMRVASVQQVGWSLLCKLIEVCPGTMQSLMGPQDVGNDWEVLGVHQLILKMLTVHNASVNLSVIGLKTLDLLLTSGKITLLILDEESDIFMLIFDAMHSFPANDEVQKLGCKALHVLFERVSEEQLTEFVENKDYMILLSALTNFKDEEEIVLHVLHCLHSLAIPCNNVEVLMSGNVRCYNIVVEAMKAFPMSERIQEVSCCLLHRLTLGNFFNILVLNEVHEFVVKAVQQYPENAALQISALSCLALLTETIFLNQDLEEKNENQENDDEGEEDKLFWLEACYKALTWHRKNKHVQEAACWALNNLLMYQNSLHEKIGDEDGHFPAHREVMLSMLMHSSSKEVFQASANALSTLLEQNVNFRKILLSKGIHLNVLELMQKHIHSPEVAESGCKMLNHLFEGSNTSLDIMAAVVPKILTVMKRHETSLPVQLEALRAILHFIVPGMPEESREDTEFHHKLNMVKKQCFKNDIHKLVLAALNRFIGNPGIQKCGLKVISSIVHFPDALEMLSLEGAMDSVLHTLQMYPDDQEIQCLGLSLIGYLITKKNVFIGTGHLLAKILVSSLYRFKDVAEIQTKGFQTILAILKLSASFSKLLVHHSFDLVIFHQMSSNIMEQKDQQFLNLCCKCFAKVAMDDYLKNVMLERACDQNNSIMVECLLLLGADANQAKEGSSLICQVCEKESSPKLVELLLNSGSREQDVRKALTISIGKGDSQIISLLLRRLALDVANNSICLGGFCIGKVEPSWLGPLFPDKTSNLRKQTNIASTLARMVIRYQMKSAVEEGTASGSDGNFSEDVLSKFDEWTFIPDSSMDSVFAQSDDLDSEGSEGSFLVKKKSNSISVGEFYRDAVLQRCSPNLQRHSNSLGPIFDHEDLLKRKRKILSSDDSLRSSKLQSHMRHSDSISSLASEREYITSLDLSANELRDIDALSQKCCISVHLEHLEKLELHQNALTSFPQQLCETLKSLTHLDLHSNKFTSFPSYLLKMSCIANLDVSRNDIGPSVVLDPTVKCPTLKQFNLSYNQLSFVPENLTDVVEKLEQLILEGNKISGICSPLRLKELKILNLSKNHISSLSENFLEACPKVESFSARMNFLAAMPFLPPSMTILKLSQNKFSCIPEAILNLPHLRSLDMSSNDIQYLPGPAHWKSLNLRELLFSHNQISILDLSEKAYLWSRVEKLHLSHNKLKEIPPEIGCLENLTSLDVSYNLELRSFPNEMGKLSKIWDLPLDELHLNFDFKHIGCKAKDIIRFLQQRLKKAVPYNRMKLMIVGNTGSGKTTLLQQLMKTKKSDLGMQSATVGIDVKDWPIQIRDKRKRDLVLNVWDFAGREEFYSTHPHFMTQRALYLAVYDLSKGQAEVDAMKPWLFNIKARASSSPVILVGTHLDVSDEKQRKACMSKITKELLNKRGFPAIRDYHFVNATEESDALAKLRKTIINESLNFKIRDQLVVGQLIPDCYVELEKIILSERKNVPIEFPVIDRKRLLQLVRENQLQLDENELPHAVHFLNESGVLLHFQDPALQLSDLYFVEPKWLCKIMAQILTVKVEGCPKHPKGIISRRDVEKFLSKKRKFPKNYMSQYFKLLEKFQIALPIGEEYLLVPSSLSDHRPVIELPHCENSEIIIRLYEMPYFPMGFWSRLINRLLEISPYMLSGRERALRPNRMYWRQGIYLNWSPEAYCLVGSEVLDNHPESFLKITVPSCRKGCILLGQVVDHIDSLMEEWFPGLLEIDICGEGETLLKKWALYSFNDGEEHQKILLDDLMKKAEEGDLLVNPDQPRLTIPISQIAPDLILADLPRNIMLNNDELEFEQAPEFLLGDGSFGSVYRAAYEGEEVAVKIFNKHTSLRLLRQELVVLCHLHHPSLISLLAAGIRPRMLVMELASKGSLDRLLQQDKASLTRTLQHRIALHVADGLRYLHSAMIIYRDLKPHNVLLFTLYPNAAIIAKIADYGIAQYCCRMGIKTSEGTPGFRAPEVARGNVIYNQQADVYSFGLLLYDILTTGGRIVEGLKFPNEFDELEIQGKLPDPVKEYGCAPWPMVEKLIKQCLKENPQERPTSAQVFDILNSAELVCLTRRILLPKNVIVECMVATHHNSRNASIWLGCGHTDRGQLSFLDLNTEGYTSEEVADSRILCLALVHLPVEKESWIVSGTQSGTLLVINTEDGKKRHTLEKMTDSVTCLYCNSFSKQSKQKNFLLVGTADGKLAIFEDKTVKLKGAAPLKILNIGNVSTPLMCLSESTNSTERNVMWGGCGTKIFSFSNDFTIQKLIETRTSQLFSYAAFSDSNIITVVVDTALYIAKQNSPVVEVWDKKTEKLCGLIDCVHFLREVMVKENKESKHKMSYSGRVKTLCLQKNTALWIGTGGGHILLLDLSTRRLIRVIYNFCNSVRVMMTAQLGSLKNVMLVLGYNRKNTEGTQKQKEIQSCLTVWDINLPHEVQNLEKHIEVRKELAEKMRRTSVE
Cytochrome P450 2C8, sequence (P10632 whole entry): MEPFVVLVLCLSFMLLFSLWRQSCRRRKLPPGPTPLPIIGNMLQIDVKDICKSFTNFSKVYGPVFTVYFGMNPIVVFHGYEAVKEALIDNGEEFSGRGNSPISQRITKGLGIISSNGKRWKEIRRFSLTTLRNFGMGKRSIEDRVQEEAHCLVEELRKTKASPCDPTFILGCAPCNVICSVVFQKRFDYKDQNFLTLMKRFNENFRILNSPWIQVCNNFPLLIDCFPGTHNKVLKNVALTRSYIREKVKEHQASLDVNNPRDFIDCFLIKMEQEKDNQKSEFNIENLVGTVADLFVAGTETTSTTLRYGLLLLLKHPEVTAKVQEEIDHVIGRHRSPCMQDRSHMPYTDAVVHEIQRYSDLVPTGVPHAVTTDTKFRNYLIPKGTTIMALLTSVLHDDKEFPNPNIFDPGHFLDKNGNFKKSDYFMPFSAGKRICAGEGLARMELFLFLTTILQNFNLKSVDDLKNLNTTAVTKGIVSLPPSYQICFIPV

Molecule CC[C@@H]1[C@H](F)C(=O)N[C@@H]1COc1nccc2cc(C(N)=O)c(OC)cc12 [ZIMLOVISERTIB] has an inhibition [1] greater than 50%, an inhibition at 3 µM (CYP1A2) of less than 5% and an inhibition in vivo at 3 mg/kg (Rattus norvegicus [2]) of 60%. The inhibition (Rattus norvegicus [3]) was “Dose-dependent effect”, the “Cp(f)” value (Plasma [4]) was 7.7 nM and the TDI (Cytochrome P450 1A2) was “Not Active”. For the same molecule, the logD [5] was 2, the TDI (Cytochrome P450 2C8) was “Not Active” and the TDI (Cytochrome P450 2B6) was “Not Active”. The clearance (Canis familiaris) was 10 mL/min/kg, the bioavailability [6] was 6.9% and the solubility [7] was 57 µg/mL (≈ 158 µM). The Vd [8] was 1.8 L/kg, the “Cp(f)” value (Plasma [9]) was 2.1 nM and the microsomal CLint [10] was 25 µL/min/mg. The inhibition at 3 µM (CYP2C9) was less than 5%, the half-life [11] was 0.6 h and the inhibition [12] was greater than 50%. For the same molecule, the inhibition [13] was greater than 70%, the Vd [14] was 0.77 L/kg and the inhibition in vivo at 30 mg/kg (Rattus norvegicus [15]) was 87%. For the same molecule, the half-life [16] was 4 h, the “Cp(f)” value (Plasma [17]) was 150 nM and the bioavailability [18] was 34 to 50%. The inhibition [19] was greater than 70%, the inhibition in vivo at 1 mg/kg (Rattus norvegicus [20]) was 52% and the inhibition [21] was greater than 70%. The solubility [22] was 62 µg/mL (≈ 172 µM), the inhibition [23] was greater than 50% and the half-life [24] was 6.2 h. For the same molecule, the Papp A→B [25] was 9.6 ×10⁻⁶ cm/s, the TDI (Cytochrome P450 2D6) was “Not Active” and the fraction unbound [26] was 0.3. For the same molecule, the inhibition [27] was greater than 50%, the clearance (Cynomolgus monkey) was 10 mL/min/kg and the TDI (Cytochrome P450 2C19) was “Not Active”.
